One assay relates to B16-F10. Briefly: Cytotoxicity against mouse B16F10 cells after 72 hrs by MTS assay. The class given is functional, cell-based. Particulars: B16-F10, 72 h. In outline:
(§1)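 MTS viability assay on HNSCC (JMAR, MDA-1986), melanoma (B16F10, SKMEL-28) and normal fetal fibroblast (MRC-5) cells. Pure compounds tested at ten concentrations from 50 nM to 20 μM. IC50 values derived from the concentration series.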
(Formazan colour is commonly taken as a measure of viable cells.)

Assay [1] can be described thus: Cytotoxicity against human MDA1986 cells after 72 hrs by MTS assay. The class given is functional, cell-based. Particulars: MDA1986, 72 h. The procedure, abridged: as §1
The nature of assay [2]: Cytotoxicity against human […] cells after 72 hrs by MTS assay. The class given is cell-based. The procedure, abridged:
as §1

The nature of assay [3]: Cytotoxicity against human JMAR cells after 72 hrs by MTS assay. Type of assay: functional, cell-based. In outline: as §1
For another assay, the system named is SK-MEL-28. Put plainly: Cytotoxicity against human SK-MEL-28 cells after 72 hrs by MTS assay. The class given is functional, cell-based. Particulars: SK-MEL-28, 72 h. The procedure, abridged:
as §1

As to `CC1=C(CO[C@@H]2O[C@H](CO)[C@@H](O)[C@H](O)[C@H]2O)C(=O)O[C@@H]([C@@H](C)[C@H]2CC[C@H]3[C@@H]4C[C@H]5O[C@]56[C@@H](O)C=CC(=O)[C@]6(C)[C@H]4CC[C@]23C)C1` [SITOINDOSIDE IX], the IC50 (usually the midpoint of a concentration-inhibition curve) in the assay with B16-F10 was 3.7 µM; in assay [1] it was over 10 µM; in assay [2], 5.2 µM; in assay [3], 4.2 µM; in the assay with SK-MEL-28, 8.3 µM.

With `CO[C@H]1CC(=O)[C@]2(C)[C@H]3CC[C@]4(C)[C@@H]([C@H](C)[C@H]5CC(C)=C(CO)C(=O)O5)CC[C@H]4[C@@H]3C[C@H]3O[C@]32[C@H]1O`, the half-maximal inhibitory concentration (IC50) (in the assay with B16-F10; in assay [1]; in assay [2]; in assay [3]; in the assay with SK-MEL-28) was over 10 µM in each case.

In the case of `CC1=C(CO)C(=O)O[C@@H]([C@@H](C)[C@H]2CC[C@H]3[C@@H]4C[C@H]5O[C@]56[C@@H](O)C=CC(=O)[C@]6(CO)[C@H]4[C@@H](O)C[C@]23C)C1`, the IC50 stood at 0.49 µM in the assay on B16-F10; 2.6 µM in assay [1]; 3.6 µM in assay [2]; 0.77 µM in assay [3]; 3 µM with SK-MEL-28.

Take `CC1=C(CO[C@@H]2O[C@H](CO)[C@@H](O)[C@H](O)[C@H]2O)C[C@H]([C@@H](C)[C@H]2CC[C@H]3[C@@H]4C[C@H](O)C5=C(C(=O)C[C@H](O)C5)[C@H]4CC[C@]23C)OC1=O` [WITHALONGOLIDE L]: the IC50 (in the assay with B16-F10; in assay [1]; in assay [2]; in assay [3]; with SK-MEL-28) was over 10 µM in each case.

In the case of `CC1=C(CO)C(=O)O[C@@H]([C@@H](C)[C@H]2CC[C@H]3[C@@H]4C[C@H]5O[C@]56[C@@H](O)[C@@H](O)CC(=O)[C@]6(C)[C@H]4CC[C@]23C)C1` [VISCOSALACTONE B], the concentration for half-maximal inhibition (IC50) (with B16-F10; in assay [1]; in assay [2]; in assay [3]; in the assay with SK-MEL-28) was over 10 µM throughout.

Turning to `CC(=O)OCC1=C(C)C[C@H]([C@@H](C)[C@H]2CC[C@H]3[C@@H]4C[C@H]5O[C@]56[C@@H](OC(C)=O)C=CC(=O)[C@]6(CO)[C@H]4CC[C@]23C)OC1=O`, the IC50 in the assay on B16-F10 is 0.098 µM; in assay [1] it was 2.2 µM; in assay [2], 0.41 µM; in assay [3] it was 0.14 µM; with SK-MEL-28, 0.81 µM.

As to `CC1=C(CO[C@@H]2O[C@H](CO)[C@@H](O[C@@H]3O[C@@H](C)[C@H](O)[C@@H](O)[C@H]3O)[C@H](O)[C@H]2O)C(=O)O[C@@H]([C@@H](C)[C@H]2CC[C@H]3[C@@H]4C[C@H]5O[C@]56[C@@H](O)C=CC(=O)[C@]6(C)[C@H]4CC[C@]23C)C1` [WITHALONGOLIDE H], the half-maximal inhibitory concentration (IC50) in the assay with B16-F10 was over 10 µM; in assay [1], 8.1 µM; in assay [2], 8.7 µM; in assay [3], 8.2 µM; in the assay on SK-MEL-28, over 10 µM.

In the case of `CC1=C(CO[C@@H]2O[C@H](CO)[C@@H](O)[C@H](O)[C@H]2O)C[C@H]([C@@H](C)[C@H]2CC[C@H]3[C@@H]4CCC5=C(C(=O)C[C@H](O)C5)[C@H]4CC[C@]23C)OC1=O` [WITHALONGOLIDE M], the IC50 (with B16-F10; in assay [1]; in assay [2]; in assay [3]; with SK-MEL-28) was over 10 µM throughout.

These data come from ChEMBL document CHEMBL1933033, “Cytotoxic withanolide constituents of Physalis longifolia” (J Nat Prod, 2011).
